# ChEMBL document CHEMBL1148224, “The synthesis and structure-activity relationships of 3-amino-4-benzylquinolin-2-ones; discovery of novel KCNQ2 channel openers” (Bioorg Med Chem Lett, 2004)
# Columns and labels:
# [1] = biological target: Potassium voltage-gated channel subfamily KQT member 2 (Mus musculus) (UniProt Q9Z351); test: Increased outward current at -40 mV mediated by mouse KCNQ2 channel expressed in Xenopus laevis oocytes at 20 uM; assay type: functional, cell-based; conditions: Oocyte
# Sequence of Potassium voltage-gated channel subfamily KQT member 2 (Mus musculus) (Q9Z351 whole entry): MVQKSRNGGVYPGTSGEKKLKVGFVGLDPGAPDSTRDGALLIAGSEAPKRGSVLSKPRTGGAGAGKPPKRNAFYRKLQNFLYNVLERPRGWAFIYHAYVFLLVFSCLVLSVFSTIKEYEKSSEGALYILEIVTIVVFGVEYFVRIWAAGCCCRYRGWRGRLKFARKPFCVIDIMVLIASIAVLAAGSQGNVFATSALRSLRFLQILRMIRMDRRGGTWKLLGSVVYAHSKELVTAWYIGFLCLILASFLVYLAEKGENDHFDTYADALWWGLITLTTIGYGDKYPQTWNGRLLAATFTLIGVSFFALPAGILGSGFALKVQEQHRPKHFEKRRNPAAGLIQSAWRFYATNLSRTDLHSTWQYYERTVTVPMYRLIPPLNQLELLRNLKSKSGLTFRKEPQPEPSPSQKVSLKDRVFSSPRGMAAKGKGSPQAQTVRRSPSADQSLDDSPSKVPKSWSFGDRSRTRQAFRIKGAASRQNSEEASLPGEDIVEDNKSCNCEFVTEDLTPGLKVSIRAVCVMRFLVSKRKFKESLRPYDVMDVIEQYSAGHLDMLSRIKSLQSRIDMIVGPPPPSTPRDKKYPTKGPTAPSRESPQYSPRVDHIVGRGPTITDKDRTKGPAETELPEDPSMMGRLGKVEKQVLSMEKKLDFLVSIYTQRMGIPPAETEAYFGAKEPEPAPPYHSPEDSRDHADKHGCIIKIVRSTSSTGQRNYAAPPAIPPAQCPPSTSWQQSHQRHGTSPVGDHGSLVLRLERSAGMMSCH
# Summary of the method: (§1)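 Mouse KCNQ2 (mKCNQ2) currents recorded from Xenopus oocytes by two-electrode voltage clamp. Holding potential -90 mV, with about 5 s steps in +10 mV increments up to +40 mV. Records digitized at 5 kHz. Each compound applied at a single concentration (1, 5 or 20 µM) in at least 3 oocytes. Value is the mean percent change in current relative to the drug-free control (100%).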
# [2] = biological target: Potassium voltage-gated channel subfamily KQT member 2 (Mus musculus) (UniProt Q9Z351); test: Increased outward current at -40 mV mediated by mouse KCNQ2 channel expressed in Xenopus laevis oocytes at 1 uM; assay type: functional, cell-based; conditions: Oocyte; summary of the method: as §1
# [3] = biological target: Potassium voltage-gated channel subfamily KQT member 2 (Mus musculus) (UniProt Q9Z351); test: Increased outward current at -40 mV mediated by mouse KCNQ2 channel expressed in Xenopus laevis oocytes at 20 uM; Insoluble; assay type: functional, cell-based; conditions: Oocyte; summary of the method: as §1
# [4] = biological target: Potassium voltage-gated channel subfamily KQT member 2 (Mus musculus) (UniProt Q9Z351); test: Increased outward current at -40 mV mediated by mouse KCNQ2 channel expressed in Xenopus laevis oocytes at 5 uM; Insoluble; assay type: functional, cell-based; conditions: Oocyte; summary of the method: as §1
# [5] = biological target: Potassium voltage-gated channel subfamily KQT member 2 (Mus musculus, UniProt Q9Z351); test: Increased outward current at -40 mV mediated by mouse KCNQ2 channel expressed in Xenopus laevis oocytes; assay type: functional, cell-based, Oocyte
# Sequence of Potassium voltage-gated channel subfamily KQT member 2 (Q9Z351 whole entry): as above
# [6] = biological target: Potassium voltage-gated channel subfamily KQT member 2 (Mus musculus) (UniProt Q9Z351); test: Increased outward current at -40 mV mediated by mouse KCNQ2 channel expressed in Xenopus laevis oocytes at 100 nM; assay type: functional, cell-based; conditions: Oocyte
compound,measurement,setting,value
O=S(=O)(Nc1c(O)nc2cc(C(F)(F)F)ccc2c1Cc1ccccc1O)C(F)(F)F,Increase,[1],277%
Nc1c(O)nc2ccccc2c1Cc1ccccc1,Increase,[1],103%
O=S(=O)(Nc1c(O)nc2ccccc2c1Cc1ccccc1)C(F)(F)F,Increase,[1],131%
COc1ccc(Cl)cc1Cc1c(NS(=O)(=O)C(F)(F)F)c(O)nc2ccc(C(F)(F)F)cc12,Increase,[1],231%
CCOC(=O)Nc1ccc(NCc2ccc(F)cc2)cc1N,Increase,[1],269%
Nc1c(O)nc2cc(C(F)(F)F)ccc2c1Cc1cc(Cl)ccc1O,Increase,[2],89%
same,Increase,[3],Insoluble
same,Increase,[4],Insoluble
O=c1[nH]c2ccc(C(F)(F)F)cc2c(Cc2cc(Cl)ccc2O)c1NS(=O)(=O)C(F)(F)F,EC50,[5],663 nM
O=S(=O)(Nc1c(O)nc2cc(C(F)(F)F)ccc2c1Cc1ccccc1)C(F)(F)F,Increase,[1],223%
O=S(=O)(Nc1c(O)nc2cc(C(F)(F)F)ccc2c1Cc1cccc(Cl)c1)C(F)(F)F,Increase,[1],220%
O=S(=O)(Nc1c(O)nc2cc(C(F)(F)F)ccc2c1Cc1cc(Cl)ccc1O)C(F)(F)F,Increase,[2],190%
same,Increase,[1],271%
Nc1c(O)nc2ccc(C(F)(F)F)cc2c1Cc1cc(Cl)ccc1O,Increase,[1],122%
O=S(=O)(Nc1c(O)nc2ccc(C(F)(F)F)cc2c1Cc1cc(Cl)ccc1O)C(F)(F)F,Increase,[2],217%
same,Increase,[6],143%
same,Increase,[1],284%
COc1ccccc1Cc1c(NS(=O)(=O)C(F)(F)F)c(O)nc2cc(C(F)(F)F)ccc12,Increase,[1],254%
